ChEMBL document CHEMBL1138232, “Optimization of naphthalimide-imidazoacridone with potent antitumor activity leading to clinical candidate (HKH40A, RTA 502)” (J Med Chem, 2007)
“And” between values parts separate entries of the source, which are not always exact repeats. Equal values may be shown once.

Experiments:
U-251 = experiment: Antitumor activity against human U251 cells after 48 hrs; type: functional; settings: U-251, 48 h
Procedure, shortened: (§1)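 NCI 60 human tumour cell line screen; 48 h continuous drug exposure. Compounds tested as tri(methanesulfonate) salts, soluble in water and dilute buffers. Dilute solutions are light-sensitive and adsorb to glass or quartz.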

LOX IMVI = experiment: Antitumor activity against human LOX IMVI cells after 48 hrs; type: functional
Procedure, shortened: (§2)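 Tested in the NCI 60 human tumour cell line screen, with continuous drug exposure for 48 h. Values include LC50 derived from the screen.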

OVCAR-3 = experiment: Antitumor activity against human OVCAR-3 cells after 48 hrs; type: functional; settings: OVCAR-3, 48 h; procedure, shortened: as §2
HT-29 = experiment: Growth inhibition of human HT29 cells after 5 days by MTT assay; type: functional; settings: HT-29, 120 h
Procedure, shortened: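 MTT assay after 5 day continuous exposure. GI50, TGI and LC50 calculated from the MTT data. Means ± SD of at least three independent experiments; coefficients of variation 10-20%. Compounds used as tri(methanesulfonate) salts.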

HCT-116 [1] = experiment: Antitumor activity against human HCT116 cells expressing wild type p53; type: functional; settings: read-out: LC50 (the source's name)
Procedure, shortened: (§3)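 Compounds tested as tri(methanesulfonate) salts, soluble in water and dilute buffers. Human tumour cells carrying wild-type or mutated p53 were exposed for 5 days, and viability was read by MTT assay. GI50, TGI and LC50 were calculated from the MTT data. Values are means ± SD of at least three independent experiments, with coefficients of variation of 10–20%.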

ASPC1 = experiment: Antitumor activity against p53 null human ASPC1 cells; type: functional, cell-based
PC-3 = experiment: Antitumor activity against PC3 cells expressing mutated p53; type: functional, cell-based; settings: Homo sapiens; procedure, shortened: as §3
HCT-116 [2] = experiment: Cell cycle arrest in HCT116 cells assessed as accumulation at Sub G1 phase at 50 nM after 72 hrs; type: functional, Homo sapiens
Procedure, shortened: (§4)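 HCT116 cells exposed to 50 nM drug for 72 h, then cell-cycle distribution analysed. Sub-G1, G1, S and G2/M fractions reported as percent of cells, with untreated control cells for comparison.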

HCT-116 [3] = experiment: Cell cycle arrest in HCT116 cells assessed as accumulation at G1 phase at 50 nM after 72 hrs; type: functional, Homo sapiens; procedure, shortened: as §4
HCT-116 [4] = experiment: Cell cycle arrest in HCT116 cells assessed as accumulation at S phase at 50 nM after 72 hrs; type: functional, Homo sapiens; procedure, shortened: as §4
HCT-116 [5] = experiment: Cell cycle arrest in HCT116 cells assessed as accumulation at G2/M phase at 50 nM after 72 hrs; type: functional, Homo sapiens; procedure, shortened: as §4
[6] = Plasma clearance in CD2F1 mouse at 20 mg/kg, iv; type: ADME, organism-based; set-up: dose 20 mg/kg, route intravenous
Procedure, shortened: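 Pilot pharmacokinetics in CD2F1 mice after i.v. injection. Total plasma clearance derived from plasma concentration data.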

[7] = Apparent volume of distribution in NCR nu/nu mouse at 20 mg/kg, iv; type: ADME, organism-based; set-up: dose 20 mg/kg, route intravenous; settings: in vivo
Procedure, shortened: (§5)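 Single i.v. dose of 20 mg/kg to ncr nu/nu mice and an F344 rat. Plasma concentrations followed over time and fitted by nonlinear regression to give distribution and elimination phases, AUC and apparent volumes of distribution. Detection limit 50 nM.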

[8] = Apparent volume of distribution in F344 rat at 20 mg/kg, iv; type: ADME, organism-based; set-up: dose 20 mg/kg, route intravenous; settings: in vivo; procedure, shortened: as §5
HCT-116 [9] = experiment: Inhibition of tumor growth in HCT116 cells xenografted in nu/nu mouse; type: functional, Homo sapiens
Procedure, shortened: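 HCT116 xenografts in mice; compound given i.v. on a Q3Dx4 schedule, starting when tumours reached 62 mm3. Tumour growth inhibition measured.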

MIA PaCa-2 = experiment: Inhibition of tumor growth in PaCa2 cells xenografted nu/nu mouse at 15 mg/kg; type: functional, Homo sapiens
Procedure, shortened: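 PaCa-2 tumour fragments implanted on the flank of nu/nu mice, 10 per group. Intraperitoneal treatment, Q3Dx4, started 12 days post-inoculation at 80 mm3 tumour volume. Tumour growth inhibition measured.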

CCRF-CEM = experiment: Antitumor activity against human CCRF-CEM cells after 48 hrs; type: functional; procedure, shortened: as §2
K562 = experiment: Antitumor activity against human K562 cells after 48 hrs; type: functional; procedure, shortened: as §2
EKVX = experiment: Antitumor activity against human EKVX cells after 48 hrs; type: functional; procedure, shortened: as §2
SR = experiment: Antitumor activity against human SR cells after 48 hrs; type: functional; procedure, shortened: as §1
NCI-H226 = experiment: Antitumor activity against human NCI-H226 cells after 48 hrs; type: functional; settings: NCI-H226, 48 h; procedure, shortened: as §2
NCI-H522 = experiment: Antitumor activity against human NCI-H522 cells after 48 hrs; type: functional; settings: NCI-H522, 48 h; procedure, shortened: as §2
COLO 205 = experiment: Antitumor activity against human COLO205 cells after 48 hrs; type: functional; settings: COLO 205, 48 h; procedure, shortened: as §2
HCT-116 [10] = experiment: Antitumor activity against human HCT116 cells after 48 hrs; type: functional; settings: HCT-116, 48 h; procedure, shortened: as §2
KM12 = experiment: Antitumor activity against human KM12 cells after 48 hrs; type: functional; settings: KM12, 48 h; procedure, shortened: as §2
SNB-19 = experiment: Antitumor activity against human SNB19 cells after 48 hrs; type: functional; settings: SNB-19, 48 h; procedure, shortened: as §2
SK-OV-3 = experiment: Antitumor activity against human SK-OV-3 cells after 48 hrs; type: functional; settings: SK-OV-3, 48 h; procedure, shortened: as §2
A498 = experiment: Antitumor activity against human A498 cells after 48 hrs; type: functional; settings: A498, 48 h; procedure, shortened: as §2
DU-145 = experiment: Antitumor activity against human DU145 cells after 48 hrs; type: functional; settings: DU-145, 48 h; procedure, shortened: as §2
MCF7 = experiment: Antitumor activity against human MCF7 cells after 48 hrs; type: functional; settings: MCF7, 48 h; procedure, shortened: as §2
NCI = experiment: Antitumor activity against human NCI/ADR-RES cells after 48 hrs; type: functional; procedure, shortened: as §2
Hs-578T = experiment: Antitumor activity against human HS578T cells after 48 hrs; type: functional; procedure, shortened: as §2
BT-549 = experiment: Antitumor activity against human BT549 cells after 48 hrs; type: functional; settings: BT-549, 48 h; procedure, shortened: as §2
[11] = read-out: Log LC50 (the source's name) (converted)

For `COc1ccc2c(c1)c(=O)c1c(NCCCN3CCN(CCCN4C(=O)c5cccc6cc([N+](=O)[O-])cc(c56)C4=O)CC3)ccc3ncn2c31.CS(=O)(=O)O`, the GI50 (U-251) was 2.19 nM, the CC50 (U-251; [11]) was > 1000 nM and the TGI (U-251; read-out: Log TGI (converted)) was > 1000 nM. For the same compound, the GI50 (LOX IMVI) was 1.86 nM, the CC50 (LOX IMVI; [11]) was > 1000 nM and the TGI (LOX IMVI; read-out: Log TGI (converted)) was 77.6 nM. The GI50 (OVCAR-3) was 50.1 nM, the CC50 (OVCAR-3; [11]) was > 1000 nM and the TGI (OVCAR-3; read-out: Log TGI (converted)) was > 1000 nM. For the same compound, the GI50 (HT-29) was 1 nM, the CC50 (HT-29; read-out: LC50 (the source's name)) was 80 nM and the CC50 (HCT-116 [1]) was 30 nM. For the same compound, the IC50 (ASPC1) was 70 nM, the IC50 (PC-3) was 45 nM and the Activity (HCT-116 [2]) was 48%. The Activity (HCT-116 [3]) was 22.6%, the Activity (HCT-116 [4]) was 2.3% and the Activity (HCT-116 [5]) was 27.1%. The clearance [6] was 238 mL/min/kg, the Vd [7] was 57 L/kg and the Vd [8] was 138 L/kg. For the same compound, the TGI (HCT-116 [9]) was 59%, the inhibition in vivo at 15 mg/kg (MIA PaCa-2) was 53.5% and the GI50 (CCRF-CEM) was 4.07 nM. The CC50 (CCRF-CEM; [11]) was > 1000 nM, the TGI (CCRF-CEM; read-out: Log TGI (converted)) was 97.7 nM and the GI50 (K562; Homo sapiens, K562, 48 h) was 1.74 nM. For the same compound, the TGI (K562; read-out: Log TGI (converted)) was 186 nM and > 1000 nM, the GI50 (EKVX) was 3.31 nM and the CC50 (EKVX; [11]) was > 1000 nM. The TGI (EKVX; read-out: Log TGI (converted)) was 58.9 nM, the GI50 (SR) was < 0.1 nM and the CC50 (SR; [11]) was 17 nM. The TGI (SR; read-out: Log TGI (converted)) was < 0.1 nM, the GI50 (NCI-H226) was 1.32 nM and the CC50 (NCI-H226; [11]) was > 1000 nM. The TGI (NCI-H226; read-out: Log TGI (converted)) was 32.4 nM, the GI50 (NCI-H522) was 4.17 nM and the CC50 (NCI-H522; [11]) was > 1000 nM. The TGI (NCI-H522; read-out: Log TGI (converted)) was 151 nM, the GI50 (COLO 205) was 6.31 nM and the CC50 (COLO 205; [11]) was > 1000 nM. For the same compound, the TGI (COLO 205; read-out: Log TGI (converted)) was > 1000 nM, the GI50 (HCT-116 [10]) was 0.407 nM and the CC50 (HCT-116 [10]; [11]) was 214 nM. For the same compound, the TGI (HCT-116 [10]; read-out: Log TGI (converted)) was 15.1 nM, the GI50 (KM12) was 4.37 nM and the CC50 (KM12; [11]) was > 1000 nM. For the same compound, the TGI (KM12; read-out: Log TGI (converted)) was 537 nM, the GI50 (SNB-19) was 8.51 nM and the CC50 (SNB-19; [11]) was > 1000 nM. For the same compound, the TGI (SNB-19; read-out: Log TGI (converted)) was > 1000 nM, the GI50 (SK-OV-3) was 151 nM and the CC50 (SK-OV-3; [11]) was > 1000 nM. The TGI (SK-OV-3; read-out: Log TGI (converted)) was > 1000 nM, the GI50 (A498) was 6.61 nM and the CC50 (A498; [11]) was > 1000 nM. The TGI (A498; read-out: Log TGI (converted)) was 331 nM, the GI50 (DU-145) was 3.71 nM and the CC50 (DU-145; [11]) was > 1000 nM. The TGI (DU-145; read-out: Log TGI (converted)) was > 1000 nM, the GI50 (MCF7) was 4.68 nM and the CC50 (MCF7; [11]) was > 1000 nM. For the same compound, the TGI (MCF7; read-out: Log TGI (converted)) was > 1000 nM, the GI50 (NCI) was 24 nM and the CC50 (NCI; [11]) was > 1000 nM. The TGI (NCI; read-out: Log TGI (converted)) was > 1000 nM, the GI50 (Hs-578T) was 14.8 nM and the CC50 (Hs-578T; [11]) was > 1000 nM. The TGI (Hs-578T; read-out: Log TGI (converted)) was > 1000 nM, the GI50 (BT-549) was 3.09 nM and the CC50 (BT-549; [11]) was > 1000 nM. For the same compound, the TGI (BT-549; read-out: Log TGI (converted)) was 53.7 nM.
